# High-throughput results as filed in PubChem.
# Most compounds without a hit are left out; they make up all but 3.1% or so of the library.
# PAFAH1B2 FP inh – PAFAH1B2 (human) inhibition; recombinant PAFAH1B2, FP-rhodamine activity probe, fluorescence polarization; inhibition, % at 3.39 µM; hit rate 1.2% among 340,000; AID 492953;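 active = inhibition above the mean of all tested compounds plus 3 SD, cut at about 24% in these data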;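 also: 0% = enzyme with DMSO and 100% = wells lacking PAFAH1B2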
# Apaf1 inhib – human Apaf-1 inhibition; hit rate 0.71% among 330,000; O14727; inhibition, % at 20 µM; reconstituted apoptosome caspase-3 activity, DEVD-Rh110 fluorescence; active = inhibition of at least 40% at 20 µM;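 also: plate controls were DMSO wells for no effect and DEVD-CHO caspase inhibitor wells for full effect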
#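 Material: reconstituted apoptosome with Apaf-1, cytochrome c, caspase-9, procaspase-3, dATP; medium: pH 7.5 Hepes buffer with CHAPS, BSA, DTT; also added: cytochrome c and DEVD-Rh110 substrate; timing: 30 min plus 50 min, RT; signal: Rh110 fluorescence intensity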
# PAFAH2 FP inh – PAFAH2 (human) inhibition. Q99487. recombinant PAFAH2, FP-rhodamine activity probe, fluorescence polarization. inhibition, % at 3.39 µM. hit rate 0.99% among 340,000. AID 492956;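 active = inhibition above the mean over all tested compounds plus 3 SD, cut at about 30% in these data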;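 also: inhibitors block probe labeling of enzyme so polarization drops; 0% = enzyme with DMSO and 100% = wells lacking PAFAH2 protein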
# PAFAH1B3 inh – inhibitors of human PAFAH1B3; Q15102; recombinant PAFAH1B3, FP-rhodamine probe, fluorescence polarization; inhibition, % at 3.39 µM; hit rate 0.28% among 340,000;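 active = inhibition above the screen-wide average of all tested compounds plus 3 SD, cut at about 25% in these data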;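 also: 0% = enzyme with DMSO only and 100% = wells lacking PAFAH1B3 protein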
# Target sequence (Q15102 whole entry, looked up): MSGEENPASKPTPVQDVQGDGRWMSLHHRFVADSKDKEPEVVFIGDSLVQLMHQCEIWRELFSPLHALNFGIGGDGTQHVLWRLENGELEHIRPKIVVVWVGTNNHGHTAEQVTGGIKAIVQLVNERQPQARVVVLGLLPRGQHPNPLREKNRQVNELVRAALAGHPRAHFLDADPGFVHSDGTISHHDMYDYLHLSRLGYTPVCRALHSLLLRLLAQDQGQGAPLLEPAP
# pPAFAH FP inh – pPAFAH (human) enzyme inhibition. Q13093. recombinant pPAFAH, FP-rhodamine probe fluorescence polarization. inhibition, % at 3.39 µM. hit rate 1.5% among 330,000. AID 463082;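 active = inhibition above the mean inhibition across the screen plus 3 SD, cut at about 25% in these data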;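 also: inhibitors block binding of the rhodamine activity-based probe so polarization drops; 0% = enzyme with DMSO and 100% = wells lacking pPAFAH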
# An asterisk follows results filed as active; nt = not tested or not shown.
SMILES,PAFAH1B2 FP inh,Apaf1 inhib,PAFAH2 FP inh,PAFAH1B3 inh,pPAFAH FP inh
CCN(C(=O)CSc1nc2ccccc2o1)c1c(N)n(Cc2ccccc2)c(=O)[nH]c1=O,-1,6,-7,-1,29*
COc1ccc(CN(C)CC(=O)Nc2sc3c(c2C#N)CCC3)c(OC)c1,24*,16,8,6,5
O=C1NC(=O)[C@@H]2C3c4ccccc4C=CN3[C@H](C(=O)c3cccs3)[C@H]12 (some centres not stated),nt,47*,nt,nt,8
Cn1nnnc1Sc1ncnc2scc(-c3cc4ccccc4o3)c12,1,7,-6,-2,7
C[C@@H]1CN([C@H](C)CO)C(=O)c2cccc(NC(=O)NC3CCCCC3)c2O[C@@H]1CN(C)C(=O)Nc1ccc(C(F)(F)F)cc1,64*,24,4,13,7
Cc1cccc(NC(=S)NNC(=O)c2csc3c2CCC(C)C3)c1 (configuration not stated),9,5,17,20,27*
CCCCSc1nnc(-c2ccccc2N)c(=O)[nH]1,11,5,0,10,6
NC(=O)CSc1ccc(Br)cc1,50*,-5,-6,3,1
N#Cc1c(Nc2ccccc2)c(/C=N/N=C/c2ccccc2)c[nH]c1=O,4,17,5,10,15
C=CCSc1nc(=O)n2ccc(C)cc2n1,-3,-5,15,3,27*
O=CNCCCc1nc2ccccc2n1CCc1ccccc1,5,1,-3,5,nt
CCOc1ccccc1OCC(=O)Nc1cc(C)on1,3,-6,2,6,5
CCN(CC)c1ccc(N=Cc2ccc(N(CC)CC)cc2O)cc1,1,28,-1,4,29*
COc1ccc(NS(=O)(=O)c2cccc(C(=O)NCC(c3ccccc3)N(C)C)c2)cc1 (configuration not stated),14,22,8,1,22
Cc1cc(C)cc(N(CCC#N)C(=O)COC(=O)C2CCN(c3ccc(C(F)(F)F)cn3)CC2)c1,0,29,-1,13,7
C#CCOCCOCCOCCNc1nc(N2CCN(C(=O)CCCCCCCCCCNC(=O)[C@H]([C@@H](C)CC)n3cc(CCCCCN)nn3)CC2)nc(N2CCN(C(=O)CCCCCCCCCCNC(=O)[C@H]([C@@H](C)CC)n3cc(CCCCN=C(N)N)nn3)CC2)n1,-10,71*,-2,5,6
OC1CC2CCC(C1)N2CCCN1c2ccccc2Sc2ccc(Cl)cc21 (configuration not stated),8,nt,-1,9,nt
COc1cc(OC)cc(C(=O)N[C@H](C(=O)OCC(=O)Nc2ccc3c(c2)OCO3)C(C)C)c1,-1,0,-2,13,10
CC(C)N(C(=O)CSc1nc2ccccc2n1-c1ccccc1)C(C)C,5,19,-5,-3,32*
COc1ccc(OC)c(CN2CCN(C(=O)c3cccc(S(=O)(=O)Nc4ccc(C)cc4)c3)CC2)c1,0,0,-1,2,25*
Cc1ccc(C2/C(=C(\O)c3ccc4c(c3)OCCO4)C(=O)C(=O)N2CC2CCCO2)cc1 (configuration not stated),-1,-4,-2,6,nt
CC1=NN(c2nc(-c3ccccc3)cs2)C(=O)C1,10,36,20,4,24
CCc1ccc2[nH]c(=O)c(C3C(C#N)=C(N)Oc4c3ccc3cccnc43)cc2c1 (configuration not stated),4,16,5,14,43*
CCN(CC)c1ccc(NC(=O)COC(=O)c2ccc3ccccc3n2)cc1,-5,19,-4,7,26*
Cc1nn(CC(=O)N2CCCC2)c(=O)c2cc3cc(F)ccc3n12,2,-16,3,3,4
C/C(=N\Nc1ccc(C(=O)O)cc1)c1ccc2c(c1)Nc1ccccc1S2,8,1,25,26*,34*
C=CC[C@H](CC(=O)N(CCO)Cc1ccccc1)C(=O)N[C@@H](C)COC(=O)[C@@H](CC=C)Cc1ccc(F)cc1,26*,31,-10,6,4
